Results on one compound are retold here after ChEMBL document CHEMBL3596119, “Synthesis and biological characterization of a promising F-18 PET tracer for vesicular acetylcholine transporter” (Bioorg Med Chem, 2015).

For data set [1], the system named is Muscle tissue. Briefly: Biodistribution in Sprague-Dawley rat muscle at 2.2 MBq/120 uL, iv after 60 mins by gamma counting. It is filed as ADME, organism-based. Particulars: in vivo, 1 h; call rule not given here. The essentials: (§1)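 Adult male SD rats, isoflurane (2-3%)/oxygen anesthesia, tail-vein injection of ~2.2 MBq/120 μL tracer in 10% ethanol in saline; euthanized under anesthesia at the stated time (n = 4 per time point). Brain dissected into regions, remainder kept for total brain; organs, blood, bone collected and weighed, gamma-counted against a standard dilution of injectate; %ID/g calculated.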

Data set [2] concerns Rattus norvegicus. Briefly: Biodistribution in Sprague-Dawley rat brain stem at 2.2 MBq/120 uL, iv after 5 mins by gamma counting. The class given is ADME, organism-based. The conditions noted are these: in vivo. The method in brief: as §1
Data set [3] concerns Kidney. Briefly: Biodistribution in Sprague-Dawley rat kidney at 2.2 MBq/120 uL, iv after 120 mins by gamma counting. It is filed as ADME, organism-based. The conditions noted are these: in vivo, 2 h. The method in brief: as §1
Data set [4] relates to Lung. The experiment in a line: Biodistribution in Sprague-Dawley rat lung at 2.2 MBq/120 uL, iv after 60 mins by gamma counting. The class given is ADME, organism-based. Particulars: in vivo, 1 h. The essentials: as §1
Data set [5] deals with Muscle tissue. Briefly: Biodistribution in Sprague-Dawley rat muscle at 2.2 MBq/120 uL, iv after 120 mins by gamma counting. It is filed as ADME, organism-based. Particulars: in vivo, 2 h. The essentials:
as §1

For data set [6], the system named is Rattus norvegicus. Briefly: Biodistribution in Sprague-Dawley rat total brain at 2.2 MBq/120 uL, iv after 120 mins by gamma counting. The class given is ADME, organism-based. Particulars: in vivo, 2 h. The essentials: as §1
Data set [7] relates to Blood. The experiment in a line: Biodistribution in Sprague-Dawley rat blood at 2.2 MBq/120 uL, iv after 30 mins by gamma counting. It is filed as ADME, organism-based. The conditions noted are these: in vivo, 0.5 h. The method in brief: as §1
The subject of data set [8] is Thalamus. Briefly: Biodistribution in Sprague-Dawley rat thalamus at 2.2 MBq/120 uL, iv after 5 mins by gamma counting. It is filed as ADME, organism-based. The conditions noted are these: in vivo. The essentials:
as §1

The test system of data set [9] is Bone. The experiment in a line: Biodistribution in Sprague-Dawley rat bone at 2.2 MBq/120 uL, iv after 120 mins by gamma counting. The class given is ADME, organism-based, Bone element. Particulars: in vivo, 2 h. The method in brief:
as §1

In data set [10] the test system is Spleen. The experiment in a line: Biodistribution in Sprague-Dawley rat spleen at 2.2 MBq/120 uL, iv after 30 mins by gamma counting. The conditions noted are these: in vivo, 0.5 h. It is filed as ADME, organism-based. The method in brief: as §1
The subject of data set [11] is Liver. The experiment in a line: Biodistribution in Sprague-Dawley rat liver at 2.2 MBq/120 uL, iv after 30 mins by gamma counting. The class given is ADME, organism-based. Particulars: in vivo, 0.5 h. The essentials: as §1
In data set [12] the test system is Bone. The experiment in a line: Biodistribution in Sprague-Dawley rat bone at 2.2 MBq/120 uL, iv after 60 mins by gamma counting. The class given is ADME, organism-based, Bone element. Particulars: in vivo, 1 h. The method in brief: as §1
Data set [13] has as its system Cerebellum. Briefly: Biodistribution in Sprague-Dawley rat cerebellum at 2.2 MBq/120 uL, iv after 5 mins by gamma counting. It is filed as ADME, organism-based. The conditions noted are these: in vivo. The method in brief: as §1
Data set [14] can be described thus: Drug uptake in cynomolgus monkey striatum at 296 to 410 MBq administered via venous catheter after 120 mins by microPET imaging. The class given is ADME, Macaca fascicularis. Particulars: in vivo, iv, 2 h. The method in brief: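 Male cynomolgus monkeys (6-8 kg) were fasted 12 h, induced with ketamine/glycopyrrolate i.m., then kept on 0.75-2.0% isoflurane at 37 °C. After a transmission scan for attenuation correction, a 2 h dynamic microPET scan was acquired. Framing was 3×1, 4×2, 3×3, 20×5 min. Striatal uptake was read as SUV from time-activity curves, with cerebellum as reference.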

For data set [15], the system named is Liver. The experiment in a line: Biodistribution in Sprague-Dawley rat liver at 2.2 MBq/120 uL, iv after 120 mins by gamma counting. The class given is ADME, organism-based. The conditions noted are these: in vivo, 2 h. The method in brief:
as §1

Data set [16] relates to Kidney. Briefly: Biodistribution in Sprague-Dawley rat kidney at 2.2 MBq/120 uL, iv after 30 mins by gamma counting. The conditions noted are these: in vivo, 0.5 h. The class given is ADME, organism-based. The method in brief:
as §1

The test system of data set [17] is Spleen. The experiment in a line: Biodistribution in Sprague-Dawley rat spleen at 2.2 MBq/120 uL, iv after 5 mins by gamma counting. The class given is ADME, organism-based. Particulars: in vivo. The essentials: as §1
Data set [18] deals with Pancreas. Briefly: Biodistribution in Sprague-Dawley rat pancreas at 2.2 MBq/120 uL, iv after 120 mins by gamma counting. It is filed as ADME, organism-based. Particulars: in vivo, 2 h. The essentials:
as §1

For data set [19], the system named is Heart. The experiment in a line: Biodistribution in Sprague-Dawley rat heart at 2.2 MBq/120 uL, iv after 30 mins by gamma counting. It is filed as ADME, organism-based. The conditions noted are these: in vivo, 0.5 h. The method in brief: as §1

`O=C(c1ccc(F)cc1)C1CCN(C2Cc3c(cccc3OCC[18F])CC2O)CC1` (single isomer, unassigned; (-)): the Drug uptake in data set [1] is recorded as 0.253 % ID/g; in [2] it was 0.683 % ID/g; in [3], 0.489 % ID/g; in data set [4], 0.738 % ID/g; in [5] it was 0.235 % ID/g; in data set [6], 0.409 % ID/g. Further, the Drug uptake in data set [7] is 0.27 % ID/g; in data set [8], 0.691 % ID/g; in data set [9], 0.537 % ID/g; in [10], 0.685 % ID/g; in data set [11], 0.523 % ID/g; in data set [12], 0.403 % ID/g. For the same compound, the Drug uptake in [13] is recorded as 0.593 % ID/g; in [14], “Not Active”; in data set [15], 0.382 % ID/g; in data set [16], 0.883 % ID/g; in data set [17] it was 1.265 % ID/g; in [18], 0.819 % ID/g. The Drug uptake in [19] worked out at 0.39 % ID/g.
